Data from BindingDB's records for doi:10.1021/jm00089a022 (Warner-Lambert, 1992).

What was measured:
[1] = target: T1, 3-hydroxy-3-methylglutaryl-coenzyme A reductase (Homo sapiens, UniProt P04035); experiment: ChEBML_80349
T1 sequence (P04035 whole entry): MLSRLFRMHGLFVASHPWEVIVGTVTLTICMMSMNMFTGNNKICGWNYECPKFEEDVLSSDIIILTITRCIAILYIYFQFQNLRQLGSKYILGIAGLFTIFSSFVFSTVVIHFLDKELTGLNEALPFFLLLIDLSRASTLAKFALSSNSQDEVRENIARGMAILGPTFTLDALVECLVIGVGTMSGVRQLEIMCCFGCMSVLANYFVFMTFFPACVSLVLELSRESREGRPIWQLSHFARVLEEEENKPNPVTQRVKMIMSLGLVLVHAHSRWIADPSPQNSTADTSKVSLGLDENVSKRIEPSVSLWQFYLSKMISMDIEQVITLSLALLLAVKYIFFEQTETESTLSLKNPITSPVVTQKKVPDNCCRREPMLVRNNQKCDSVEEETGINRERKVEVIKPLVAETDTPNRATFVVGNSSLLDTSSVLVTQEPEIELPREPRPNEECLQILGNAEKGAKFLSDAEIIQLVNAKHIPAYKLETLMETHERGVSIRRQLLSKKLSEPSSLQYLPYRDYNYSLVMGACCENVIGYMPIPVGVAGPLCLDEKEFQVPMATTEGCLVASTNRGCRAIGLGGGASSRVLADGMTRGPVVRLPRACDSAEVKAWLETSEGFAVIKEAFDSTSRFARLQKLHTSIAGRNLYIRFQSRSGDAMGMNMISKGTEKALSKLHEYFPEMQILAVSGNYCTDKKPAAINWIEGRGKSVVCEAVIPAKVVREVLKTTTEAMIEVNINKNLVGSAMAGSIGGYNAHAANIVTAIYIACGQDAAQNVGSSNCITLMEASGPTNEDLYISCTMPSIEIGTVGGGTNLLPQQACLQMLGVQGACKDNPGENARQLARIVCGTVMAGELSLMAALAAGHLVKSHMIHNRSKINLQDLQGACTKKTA
Description: (§1) Tested in vitro for the inhibition of HMG-CoA reductase from partially purified microsomal preparations.

[2] = target: T1, 3-hydroxy-3-methylglutaryl-coenzyme A reductase; experiment: as §1
How it was run: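 Lactones saponified to the 3,5-dihydroxy acids before assay. Inhibition of partially purified microsomal HMG-CoA reductase. Each inhibitor concentration assayed in triplicate.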

For CC(C)c1nn(-c2cnccn2)c(-c2ccc(F)cc2)c1/C=C/[C@@H](O)C[C@@H](O)CC(=O)O, the IC50 [1] was 7 nM.
Compound CC[C@H](C)C(=O)O[C@H]1C[C@@H](C)C=C2C=C[C@H](C)[C@H](CCC(O)C[C@@H](O)CC(=O)O)[C@H]21 (some centres undefined) has an IC50 [1] of 20 nM.
CC(C)c1nn(-c2ccccc2)c(-c2ccc(F)cc2)c1/C=C/[C@@H](O)C[C@@H](O)CC(=O)O was tested, and the IC50 [1] was 7 nM.
CC(C)c1nn(-c2ccccn2)c(-c2ccc(F)cc2)c1/C=C/[C@@H](O)C[C@@H](O)CC(=O)O showed an IC50 [2] of 24 nM.
With O=C(O)C[C@H](O)C[C@H](O)/C=C/c1c(C(F)(F)F)nn(-c2ccccn2)c1-c1ccc(F)cc1 the IC50 [1] was 17 nM.
In the case of CC(C)c1nn(-c2ccccn2)c(-c2ccc(F)cc2)c1CCC(O)C[C@@H](O)CC(=O)O (some centres undefined), the IC50 [1] is reported as 110 nM.
CC(C)c1nn(-c2ccccc2)c(-c2ccc(F)cc2)c1CCC(O)C[C@@H](O)CC(=O)O (some centres undefined) was tested, and the IC50 [1] was 40 nM.
Work on CC(C)c1nn(-c2ccc3ccccc3n2)c(-c2ccc(F)cc2)c1/C=C/[C@@H](O)C[C@@H](O)CC(=O)O yielded an IC50 [1] of 62 nM.
CC(C)c1nn(-c2nc3ccccc3s2)c(-c2ccc(F)cc2)c1/C=C/[C@@H](O)C[C@@H](O)CC(=O)O showed an IC50 [1] of 59 nM.
